# Measured values taken from the M2OR odorant receptor database.
# Where a chain is given by its changes, count along the chain named.
# Columns and labels:
# Conditions in all cases: stereoisomer not certain
# OR2T4 (Homo sapiens) = molecular target: T1, OR2T4 (Homo sapiens) (UniProt Q8NH00)
# T1 sequence (whole entry): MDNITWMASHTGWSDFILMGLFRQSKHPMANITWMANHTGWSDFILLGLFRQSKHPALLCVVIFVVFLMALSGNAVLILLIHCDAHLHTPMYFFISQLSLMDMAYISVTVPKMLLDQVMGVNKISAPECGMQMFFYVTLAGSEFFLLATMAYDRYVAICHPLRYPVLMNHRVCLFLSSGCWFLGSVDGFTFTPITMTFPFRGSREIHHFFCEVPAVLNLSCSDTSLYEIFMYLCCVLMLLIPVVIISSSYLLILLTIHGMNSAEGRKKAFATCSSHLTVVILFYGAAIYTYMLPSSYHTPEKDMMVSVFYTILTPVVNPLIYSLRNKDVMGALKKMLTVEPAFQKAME
# Procedure, shortened: (§1)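 Each entry records the cell line, G-protein, co-transfected protein and tags used. Methods varied with the source, often transient luciferase assays in mammalian cell lines. A receptor–molecule pair is called responsive (active) if the original authors judged its signal statistically different from baseline and non-responsive (inactive) otherwise.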
# OR2W1 (Homo sapiens) = molecular target: T2, OR2W1 (Homo sapiens) (UniProt Q9Y3N9)
# T2 sequence (whole entry): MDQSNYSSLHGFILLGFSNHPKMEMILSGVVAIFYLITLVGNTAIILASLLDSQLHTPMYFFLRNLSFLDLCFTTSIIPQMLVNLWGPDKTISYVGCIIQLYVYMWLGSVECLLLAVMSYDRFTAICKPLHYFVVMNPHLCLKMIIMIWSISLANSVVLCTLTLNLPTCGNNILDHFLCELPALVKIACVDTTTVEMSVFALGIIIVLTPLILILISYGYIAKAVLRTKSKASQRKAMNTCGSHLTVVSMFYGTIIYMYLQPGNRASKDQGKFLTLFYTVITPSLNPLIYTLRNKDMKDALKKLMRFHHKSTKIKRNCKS
# Procedure, shortened: as §1
# OR2W1 [1] = test system: T3, OR2W1
# T3 sequence (whole entry): T2 sequence (whole entry) with D296N
# Procedure, shortened: as §1
# OR2W1 [2] = test system: T4, OR2W1; remark: listed apart in the source
# T4 sequence (whole entry): T2 sequence (whole entry) with M81V
# Procedure, shortened: as §1
compound,measurement,setting,value
CCCCCCCCCCCCCCCC(=O)[O-].[H+],odorant receptor agonist call,OR2T4 (Homo sapiens),inactive
CCCCCCCCCCCCCCCC(=O)OC,odorant receptor agonist call,OR2T4 (Homo sapiens),inactive
CC=CC(=O)C1=C(C)CCCC1(C)C,odorant receptor agonist call,OR2W1 (Homo sapiens),inactive
CC(=O)C1=NCCS1,odorant receptor agonist call,OR2W1 (Homo sapiens),inactive
CCCCCCCCS,odorant receptor agonist call,OR2W1 (Homo sapiens),active
CCCCCCC(=O)[O-].[H+],odorant receptor agonist call,OR2T4 (Homo sapiens),inactive
same,odorant receptor agonist call,OR2W1 (Homo sapiens),inactive
CCO,odorant receptor agonist call,OR2W1 (Homo sapiens),inactive
C=CC(=O)CC=CCC,odorant receptor agonist call,OR2W1 (Homo sapiens),inactive
Cc1cccc(C)c1O,odorant receptor agonist call,OR2W1 (Homo sapiens),inactive
CSC,odorant receptor agonist call,OR2W1 (Homo sapiens),inactive
C=C(C)C1CC=C(C)CC1 (configuration not stated),odorant receptor agonist call,OR2T4 (Homo sapiens),inactive
same,odorant receptor agonist call,OR2W1 (Homo sapiens),active
same,odorant receptor agonist call,OR2W1 [1],active
same,odorant receptor agonist call,OR2W1 [2],active
CCCCCC1=C(C)CCC1=O,odorant receptor agonist call,OR2W1 (Homo sapiens),active
O=C(O)CCc1ccccc1,odorant receptor agonist call,OR2W1 (Homo sapiens),inactive
CCCCCCCC(=O)OCC,odorant receptor agonist call,OR2T4 (Homo sapiens),inactive
same,odorant receptor agonist call,OR2W1 (Homo sapiens),active
same,odorant receptor agonist call,OR2W1 [1],active
same,odorant receptor agonist call,OR2W1 [2],inactive
CC=O,odorant receptor agonist call,OR2W1 (Homo sapiens),inactive
CCCCC(=O)O,odorant receptor agonist call,OR2W1 (Homo sapiens),inactive
C=C(C)C1CCC(C)C(=O)C1 (configuration not stated),odorant receptor agonist call,OR2W1 (Homo sapiens),active
O=c1ccc2ccccc2o1,odorant receptor agonist call,OR2T4 (Homo sapiens),inactive
same,odorant receptor agonist call,OR2W1 (Homo sapiens),active
same,odorant receptor agonist call,OR2W1 [1],active
same,odorant receptor agonist call,OR2W1 [2],inactive
CCC(C)CO (configuration not stated),odorant receptor agonist call,OR2T4 (Homo sapiens),inactive
same,odorant receptor agonist call,OR2W1 (Homo sapiens),active
same,odorant receptor agonist call,OR2W1 [1],active
same,odorant receptor agonist call,OR2W1 [2],active
CC=CC(=O)C1=C(C)C=CCC1(C)C,odorant receptor agonist call,OR2W1 (Homo sapiens),inactive
Cc1occc1S,odorant receptor agonist call,OR2W1 (Homo sapiens),inactive
Cc1ccc(O)cc1,odorant receptor agonist call,OR2W1 (Homo sapiens),inactive
CCCCCCCCO,odorant receptor agonist call,OR2T4 (Homo sapiens),inactive
same,odorant receptor agonist call,OR2W1 (Homo sapiens),active
CCC=O,odorant receptor agonist call,OR2W1 (Homo sapiens),inactive
CCCCCCCCC1CCC(=O)O1 (configuration not stated),odorant receptor agonist call,OR2W1 (Homo sapiens),inactive
CCCCCOC(=O)CCCCC,odorant receptor agonist call,OR2W1 (Homo sapiens),inactive
CCC(=O)C1=NCCC1,odorant receptor agonist call,OR2W1 (Homo sapiens),inactive
CCCC(C)=O,odorant receptor agonist call,OR2W1 (Homo sapiens),inactive
CCCCCCC(C)=O,odorant receptor agonist call,OR2W1 (Homo sapiens),active
CCCCOC(=O)C(C)OC(=O)CCC (configuration not stated),odorant receptor agonist call,OR2W1 (Homo sapiens),inactive
COC1=C(C)OC(C)C1=O (configuration not stated),odorant receptor agonist call,OR2W1 (Homo sapiens),inactive
CCCCCCCC(=O)[O-].[H+],odorant receptor agonist call,OR2T4 (Homo sapiens),inactive
same,odorant receptor agonist call,OR2W1 (Homo sapiens),active
same,odorant receptor agonist call,OR2W1 [1],active
same,odorant receptor agonist call,OR2W1 [2],inactive
CSSSC,odorant receptor agonist call,OR2W1 (Homo sapiens),active
CC12CCC(CC1=O)C2(C)C (configuration not stated),odorant receptor agonist call,OR2W1 (Homo sapiens),inactive
CCCCCCCCCC(=O)OCC,odorant receptor agonist call,OR2T4 (Homo sapiens),inactive
same,odorant receptor agonist call,OR2W1 (Homo sapiens),active
same,odorant receptor agonist call,OR2W1 [1],active
same,odorant receptor agonist call,OR2W1 [2],active
C=CC(=O)CC,odorant receptor agonist call,OR2W1 (Homo sapiens),inactive
C=CCOC(=O)CCCCCC,odorant receptor agonist call,OR2W1 (Homo sapiens),inactive
